Experimental data: ChEMBL document CHEMBL1123476, “Synthesis of congeners and prodrugs of the benzene maleimide photoadduct mitindomide as potential antitumor agents. 2” (J Med Chem, 1986)
Where “and” joins values, the source holds several entries; their conditions need not be identical. Equal entries are not always repeated.

Assays:
[1] = system: P388; test: (§1) Antitumor activity in P-388 lymphocytic leukemia system at 50 mg/kg dose levels per injection.; type: functional, Mus musculus
Procedure, shortened: (§2)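 P-388 leukemia in animals, Q01D×09 schedule: dose given daily for 9 days, in mg/kg per injection. Read-outs are survivors on day 4 (live/total animals), body-weight difference test minus control (g), and % T/C (median lifetime of treated ÷ median lifetime of controls × 100). Some compounds were tested in independent runs at different times.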

[2] = system: P388; test: as §1; type: functional, Mus musculus; remark: listed apart in the source
Procedure, shortened: (§3)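 P-388 leukemia in vivo, dosed Q01D×09 (one injection daily for 9 days, mg/kg per injection). Activity is %T/C, the median lifetime of treated animals divided by that of controls, ×100. Live animals on day 4 were counted against the total (survivors day 4). Repeat tests were done independently at different times.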

[3] = Solubility was determined; INS= less than 0.1; type: physicochemical
[4] = system: P388; test: (§4) Antitumor activity in P-388 lymphocytic leukemia system at 100 mg/kg dose levels per injection.; type: functional, Mus musculus; procedure, shortened: as §2
[5] = system: P388; test: Compound was tested for antitumor activity in P-388 lymphocytic leukemia system at 400 mg/kg dose levels per injection; 6/6; type: functional, Mus musculus; procedure, shortened: as §2
[6] = system: P388; test: as §4; type: functional, Mus musculus; procedure, shortened: as §3; remark: listed apart in the source
[7] = system: P388; test: Compound was tested for antitumor activity in P-388 lymphocytic leukemia system at 400 mg/kg dose levels per injection; type: functional, Mus musculus; procedure, shortened: as §3
[8] = system: P388; test: (§5) Antitumor activity in P-388 lymphocytic leukemia system at 200 mg/kg dose levels per injection.; type: functional, Mus musculus; procedure, shortened: as §3
[9] = system: P388; test: Compound was tested for antitumor activity in P-388 lymphocytic leukemia system. at 400 mg/kg dose levels per injection; type: functional, Mus musculus; procedure, shortened: as §3
[10] = system: P388; test: as §5; type: functional, Mus musculus; procedure, shortened: as §2; remark: listed apart in the source
[11] = system: P388; test: Compound was tested for antitumor activity in P-388 lymphocytic leukemia system at 200 mg/kg dose levels per injection; type: functional, Mus musculus; procedure, shortened: as §3
[12] = system: P388; test: Antitumor activity in P-388 lymphocytic leukemia system and the difference in body weight was calculated at 50 mg/kg dose levels per injection.; type: functional, Mus musculus
[13] = system: P388; test: Compound was tested for antitumor activity in P-388 lymphocytic leukemia system and the difference in body weight was calculated at 400 mg/kg dose levels per injection; type: functional, Mus musculus
[14] = system: P388; test: Compound was tested for antitumor activity in P-388 lymphocytic leukemia system at 400 mg/kg dose levels per injection; Toxic; type: functional, organism-based; set-up: dose 400 mg/kg; settings: Mus musculus; procedure, shortened: as §3
[15] = system: P388; test: Antitumor activity in P-388 lymphocytic leukemia system and the difference in body weight was calculated at 200 mg/kg dose levels per injection.; type: functional, Mus musculus; settings: 200 mg/kg
[16] = Solubility was determined; type: physicochemical
[17] = system: P388; test: Compound was tested for antitumor activity in P-388 lymphocytic leukemia system at 400 mg/kg dose levels per injection; 3/6; type: functional, Mus musculus; procedure, shortened: as §2
[18] = system: P388; test: Compound was tested for antitumor activity in P-388 lymphocytic leukemia system at 200 mg/kg dose levels per injection; 5/6; type: functional, Mus musculus; procedure, shortened: as §2
[19] = system: P388; test: Compound was tested for antitumor activity in P-388 lymphocytic leukemia system at 25 mg/kg dose levels per injection; 6/6; type: functional, Mus musculus; procedure, shortened: as §2
[20] = system: P388; test: Antitumor activity in P-388 lymphocytic leukemia system at 25 mg/kg dose levels per injection; type: functional, Mus musculus; procedure, shortened: as §3
[21] = system: P388; test: Compound was tested for antitumor activity in P-388 lymphocytic leukemia system at 25 mg/kg dose levels per injection; type: functional, Mus musculus; procedure, shortened: as §3
[22] = system: P388; test: Compound was tested for antitumor activity in P-388 lymphocytic leukemia system at 100 mg/kg dose levels per injection; 5/6; type: functional, Mus musculus; procedure, shortened: as §2
[23] = system: P388; test: Antitumor activity in P-388 lymphocytic leukemia system at 25 mg/kg dose levels per injection.; type: functional, Mus musculus; procedure, shortened: as §2
[24] = system: P388; test: Antitumor activity in P-388 lymphocytic leukemia system and the difference in body weight calculated at 100 mg/kg dose levels per injection.; type: functional, Mus musculus
[25] = system: P388; test: Compound was tested for antitumor activity in P-388 lymphocytic leukemia system at 166.7 mg/kg dose levels per injection; Toxic; type: functional, organism-based; set-up: dose 166.7 mg/kg; settings: Mus musculus; procedure, shortened: as §3
[26] = system: P388; test: Compound was tested for antitumor activity in P-388 lymphocytic leukemia system. at 200 mg/kg dose levels per injection; Toxic; type: functional, organism-based; set-up: dose 200 mg/kg; settings: Mus musculus; procedure, shortened: as §3
[27] = system: P388; test: Compound was tested for antitumor activity in P-388 lymphocytic leukemia system at 200 mg/kg dose levels per injection;6/6; type: functional, Mus musculus; procedure, shortened: as §2
[28] = system: P388; test: Compound was tested for antitumor activity in P-388 lymphocytic leukemia system. at 400 mg/kg dose levels per injection; Toxic; type: functional, organism-based; set-up: dose 400 mg/kg; settings: Mus musculus; procedure, shortened: as §3
[29] = system: P388; test: Antitumor activity in P-388 lymphocytic leukemia system and the difference in body weight was calculated at 25 mg/kg dose levels per injection.; type: functional, Mus musculus
[30] = system: P388; test: Compound was tested for antitumor activity in P-388 lymphocytic leukemia system at 200 mg/kg dose levels per injection; 0/6; type: functional, Mus musculus; procedure, shortened: as §2
[31] = system: P388; test: Compound was tested for antitumor activity in P-388 lymphocytic leukemia system at 200 mg/kg dose levels per injection.; type: functional, organism-based; set-up: dose 200 mg/kg; settings: Mus musculus; procedure, shortened: as §3

Row | Compound | Survivors at day 4 [1] | T/C [2] [%] | Weight difference [2] [g] | Solubility [3] | Survivors at day 4 [4] | Survivors at day 4 [5] | T/C [6] [%] | Weight difference [6] [g] | Survivors at day 4 [10] | Weight difference [15] | T/C ([6]; 100 mg/kg) | T/C ([8]; 200 mg/kg) | T/C ([2]; 50 mg/kg) | also measured
1 | CC1=CC2(C)C3C(=O)NC(=O)C3C1C1(C)C3C(=O)NC(=O)C3C21 (configuration not stated) | 6 | 108 | -0.9 | Insoluble | 6 | 6 | 109 | -1.5 | 6 | – | – | – | – | Weight difference [7]: -5.3 g; T/C [8]: 97%; T/C [9]: 101%; Weight difference [11]: -1.8 g
2 | CN1CCN(CN2C(=O)C3C4C=CC(C3C2=O)C2C(=O)N(CN3CCN(C)CC3)C(=O)C42)CC1 (configuration not stated) | 6 | 108 | – | – | 6 | – | – | – | 6 | -3.1 g and -3.6 g | 126% and 113% | 122% and 128% | – | Weight difference [12]: 0 g; Weight difference [13]: -6.4 g; T/C [14]: Toxic; Solubility [16]: 2%; Survivors at day 4 [17]: 3
3 | O=C1NC(=O)C2C3C=CC(C12)C1C(=O)NC(=O)C31 (configuration not stated) | 6 | 100 | -1.1 | Insoluble | – | – | 97 | -2.4 | – | – | – | – | – | Survivors at day 4 [18]: 5; Survivors at day 4 [19]: 6; T/C [8]: 92%; T/C [20]: 105%; Weight difference [21]: -0.7 g; Survivors at day 4 [22]: 5; Weight difference [11]: -4.3 g
4 | O=C1NC(=O)C2C1C(C(=O)O)C1C3C(=O)NC(=O)C3C1C2C(=O)O (configuration not stated) | 6 | 94 | 0 | Insoluble | 6 | 6 | 97 | -0.7 | 6 | – | – | 92% and 91% | – | T/C [7]: 96%; Weight difference [7]: -0.2 g
5 | O=C1C2C3C=CC(C2C(=O)N1CO)C1C(=O)N(CO)C(=O)C31 (configuration not stated) | 6 | – | – | – | 6 | – | – | – | 6 | -3.4 g and -4.1 g | 144% and 137% | 160% and 152% | 127% and 140% | Weight difference ([12]; 50 mg/kg): -2.5 g and -1.8 g; Survivors at day 4 [23]: 6; Weight difference ([24]; 100 mg/kg): -3.9 g and -4 g; Solubility [16]: 0.5%; T/C ([20]; 25 mg/kg): 114% and 132%
6 | CN1C(=O)C2C3C=CC(C2C1=O)C1C2C(=O)N(C)C(=O)C2C31 (configuration not stated) | 6 | 108 | -0.9 | Insoluble | 6 | 6 | 111 | -0.8 | 6 | – | – | 111% and 104% | – | T/C [7]: 135%; Weight difference [7]: -2 g; Weight difference ([11]; 200 mg/kg): -0.8 g and -1.4 g
7 | CN1CCN(CN2C(=O)C3C4C=CC(C3C2=O)C2C3C(=O)N(CN5CCN(C)CC5)C(=O)C3C42)CC1 (configuration not stated) | – | – | – | – | – | – | – | – | – | – | – | – | – | T/C [25]: Toxic; T/C [26]: Toxic
8 | O=C(O)C1C2C(=O)N(CO)C(=O)C2C(C(=O)O)C2C3C(=O)N(CO)C(=O)C3C12 (configuration not stated) | 6 | – | – | – | 6 | 6 | – | – | 6 | – | 120% and 107% | 114% and 120% | 92% and 105% | Weight difference ([12]; 50 mg/kg): -0.9 g and -1.2 g; T/C ([9]; 400 mg/kg): 129% and 131%
9 | COC1=CC2C3C(=O)NC(=O)C3C1C1C3C(=O)NC(=O)C3C21 (configuration not stated) | 6 | 99 | – | Insoluble | 6 | 6 | 101 | – | 6 | -0.3 g and -0.4 g | – | 101% and 90% | – | Weight difference [12]: 0 g; Weight difference [13]: -2 g; Survivors at day 4 [27]: 6; Weight difference [24]: -0.3 g; T/C [9]: 98%
10 | CC(=O)OC(C(=O)O)N1C(=O)C2C3C=CC(C2C1=O)C1C2C(=O)N(C(OC(C)=O)C(=O)O)C(=O)C2C31 (configuration not stated) | 6 | 110 | – | – | 6 | – | – | – | 6 | -1.2 g and -0.5 g | 123% and 113% | 175% and 125% | – | Weight difference [12]: -0.3 g; Weight difference [13]: -5.7 g; Survivors at day 4 [23]: 6; T/C [28]: Toxic; Weight difference [29]: 0.2 g; T/C [21]: 103%; Survivors at day 4 [17]: 3
11 | CCOC(=O)N1C(=O)C2C3C=CC(C2C1=O)C1C2C(=O)N(C(=O)OCC)C(=O)C2C31 (configuration not stated) | 6 | – | – | Insoluble | 6 | – | – | – | 6 | – | 152% and 145% | – | 135% and 121% | Weight difference ([2]; 50 mg/kg): -0.6 g and -0.8 g; Survivors at day 4 [30]: 0; Survivors at day 4 [23]: 6; T/C [31]: Toxic; Weight difference ([6]; 100 mg/kg): -4.6 g and -5.5 g; T/C ([20]; 25 mg/kg): 124% and 116%; Weight difference [11]: -6.5 g
12 | CCOC(=O)N1C(=O)C2C3CCC(C2C1=O)C1C2C(=O)N(C(=O)OCC)C(=O)C2C31 (configuration not stated) | 6 | – | – | Insoluble | 6 | – | – | – | 6 | – | 157% and 142% | – | 127% and 115% | Survivors at day 4 [18]: 5; Weight difference ([2]; 50 mg/kg): -0.3 g and -0.4 g; T/C [31]: Toxic; Survivors at day 4 [19]: 6; Weight difference ([6]; 100 mg/kg): -1.2 g and -2.2 g; T/C [8]: 222%; T/C ([20]; 25 mg/kg): 111% and 104%; Weight difference ([21]; 25 mg/kg): -0.5 g and -0.7 g; Weight difference ([11]; 200 mg/kg): -4 g and -5.2 g
